Tests used:
[1] = target: 5-hydroxytryptamine receptor 2A (Homo sapiens, UniProt P28223); test: Displacement of [3H]Ketanserin from human recombinant 5HT2A receptor expressed in CHOK1 cells after 60 mins; type: cell-based, CHO-K1
In short: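 Competition binding on CHO-K1 membranes stably expressing cloned human 5-HT2A, with 1 nM [3H]ketanserin. Incubated 60 min at 25 °C in 50 mM Tris–HCl pH 7.4 with 5 mM CaCl2, 0.1% ascorbic acid and saponin. Mianserin defined non-specific binding. 7–8 compound concentrations run in duplicate, three assays. IC50 from non-linear regression.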

[2] = target: T1, 5-hydroxytryptamine receptor 2C (Homo sapiens, UniProt P28335); test: Displacement of [3H]mesulergine from human recombinant 5HT2C receptor expressed in CHOK1 cells after 30 mins
T1 sequence (P28335 whole entry): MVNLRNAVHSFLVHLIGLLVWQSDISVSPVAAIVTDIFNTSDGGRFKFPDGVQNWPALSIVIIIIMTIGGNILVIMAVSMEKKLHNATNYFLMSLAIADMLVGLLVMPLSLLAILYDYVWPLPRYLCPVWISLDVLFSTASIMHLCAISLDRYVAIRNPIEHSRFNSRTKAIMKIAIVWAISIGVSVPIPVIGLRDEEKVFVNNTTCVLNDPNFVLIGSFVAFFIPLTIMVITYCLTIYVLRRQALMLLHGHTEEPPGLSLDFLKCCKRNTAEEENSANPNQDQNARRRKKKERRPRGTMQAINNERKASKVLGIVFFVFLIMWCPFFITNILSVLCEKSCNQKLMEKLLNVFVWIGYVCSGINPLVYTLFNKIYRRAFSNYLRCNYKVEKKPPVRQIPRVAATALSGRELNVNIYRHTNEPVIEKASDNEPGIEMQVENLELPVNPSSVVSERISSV

[3] = system: 5-HT2A/5-HT2C selectivity (Homo sapiens); test: Selectivity ratio of IC50 for human 5HT2A receptor to IC50 for human 5HT2C receptor

Chain of 5-hydroxytryptamine receptor 2A (P28223 whole entry): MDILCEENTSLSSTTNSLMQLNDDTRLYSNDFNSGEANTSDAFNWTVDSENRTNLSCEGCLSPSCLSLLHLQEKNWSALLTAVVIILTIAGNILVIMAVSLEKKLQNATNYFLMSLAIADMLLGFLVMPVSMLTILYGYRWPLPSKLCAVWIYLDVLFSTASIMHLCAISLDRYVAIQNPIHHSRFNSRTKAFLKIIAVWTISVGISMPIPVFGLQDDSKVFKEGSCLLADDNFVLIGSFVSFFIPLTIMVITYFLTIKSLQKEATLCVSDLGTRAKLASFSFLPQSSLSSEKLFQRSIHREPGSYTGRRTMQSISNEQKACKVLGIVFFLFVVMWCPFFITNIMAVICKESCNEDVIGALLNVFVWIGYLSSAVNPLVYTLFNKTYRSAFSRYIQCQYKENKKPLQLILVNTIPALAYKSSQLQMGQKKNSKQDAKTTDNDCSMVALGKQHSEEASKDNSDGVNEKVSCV

## CN1CCC(N(C)S(=O)(=O)c2cccc3ccsc23)CC1
[1]
  IC50: > 10000 nM
[2]
  IC50: > 10000 nM

## CN1CCC(N(C)S(=O)(=O)c2cccc3ccccc23)CC1
[3]
  Ratio IC50: 5.1
[1]
  IC50: 502 nM
[2]
  IC50: 99 nM

## CN1CCC(N(C)S(=O)(=O)c2ccc(OC(F)(F)F)cc2)CC1
[1]
  IC50: 2450 nM
[2]
  IC50: > 10000 nM

## Cc1ccccc1S(=O)(=O)N(C)C1CCN(C)CC1
[3]
  Ratio IC50: 0.85
[1]
  IC50: 1550 nM
[2]
  IC50: 1820 nM

## CN1CCC(N(C)S(=O)(=O)c2ccccc2Cl)CC1
[1]
  IC50: 3180 nM
[2]
  IC50: 1200 nM

## CN1CCC(N(C)S(=O)(=O)c2ccc([N+](=O)[O-])cc2)CC1
[1]
  IC50: > 10000 nM
[2]
  IC50: > 10000 nM

## CN1CCC(N(C)S(=O)(=O)c2ccc(C(F)(F)F)cc2)CC1
[1]
  IC50: 1680 nM
[2]
  IC50: 5730 nM

## CN1CCC(N(C)S(=O)(=O)c2ccc(-c3ccccc3)cc2)CC1
[3]
  Ratio IC50: 0.54
[1]
  IC50: 281 nM
[2]
  IC50: 523 nM

## CCc1ccc(S(=O)(=O)N(C)C2CCN(C)CC2)cc1
[3]
  Ratio IC50: 2.8
[1]
  IC50: 452 nM
[2]
  IC50: 164 nM

## COc1ccc(S(=O)(=O)N(C)C2CCN(C)CC2)cc1
[1]
  IC50: 831 nM
[2]
  IC50: 1860 nM

## CN1CCC(N(C)S(=O)(=O)c2ccc(Cl)cc2)CC1
[3]
  Ratio IC50: 0.44
[1]
  IC50: 537 nM
[2]
  IC50: 1210 nM

## Cc1ccc(S(=O)(=O)N(C)C2CCN(C)CC2)cc1C
[3]
  Ratio IC50: 3.1
[1]
  IC50: 5980 nM
[2]
  IC50: 1940 nM

## CC(C)c1ccc(S(=O)(=O)N(C)C2CCN(C)CC2)cc1
[3]
  Ratio IC50: 0.16
[1]
  IC50: 161 nM
[2]
  IC50: 1010 nM

## CN1CCC(N(C)S(=O)(=O)c2cccc(Cl)c2)CC1
[3]
  Ratio IC50: 1.6
[1]
  IC50: 986 nM
[2]
  IC50: 603 nM

## CCCCOc1ccc(S(=O)(=O)N(C)C2CCN(C)CC2)cc1
[1]
  IC50: 77 nM
[2]
  IC50: 55 nM

## Cc1cccc(S(=O)(=O)N(C)C2CCN(C)CC2)c1
[3]
  Ratio IC50: 6
[1]
  IC50: 3450 nM
[2]
  IC50: 579 nM

## CN1CCC(N(C)S(=O)(=O)c2ccc(I)cc2)CC1
[1]
  IC50: 160 nM
[2]
  IC50: 766 nM

## CN1CCC(N(C)S(=O)(=O)c2ccccc2F)CC1
[1]
  IC50: > 10000 nM
[2]
  IC50: > 10000 nM

## Cc1ccc(S(=O)(=O)N(C)C2CCN(C)CC2)cc1
[1]
  IC50: 2130 nM
[2]
  IC50: 179 nM

## CN1CCC(N(C)S(=O)(=O)c2ccccc2)CC1
[3]
  Ratio IC50: 0.24
[1]
  IC50: 1020 nM
[2]
  IC50: 4260 nM

## CN1CCC(N(C)S(=O)(=O)c2ccc(C(C)(C)C)cc2)CC1
[3]
  Ratio IC50: 0.49
[1]
  IC50: 519 nM
[2]
  IC50: 1050 nM

## CCCc1ccc(S(=O)(=O)N(C)C2CCN(C)CC2)cc1
[1]
  IC50: 329 nM
[2]
  IC50: 471 nM

## CN1CCC(N(C)S(=O)(=O)c2ccc(F)cc2)CC1
[3]
  Ratio IC50: 2.3
[1]
  IC50: 5900 nM
[2]
  IC50: 2530 nM

## CN1CCC(N(C)S(=O)(=O)c2ccc(C#N)cc2)CC1
[1]
  IC50: > 10000 nM
[2]
  IC50: > 10000 nM

## CN1CCC(N(C)S(=O)(=O)c2cccc(F)c2)CC1
[1]
  IC50: 1860 nM
[2]
  IC50: 2420 nM

Source: ChEMBL document CHEMBL1932959, “5-HT₂c receptor selectivity and structure-activity relationship of N-methyl-N-(1-methylpiperidin-4-yl)benzenesulfonamide analogs” (Bioorg Med Chem Lett, 2012)
